Results on 15 compounds are retold here after ChEMBL document CHEMBL1146004, “Effect of substitution on novel tricyclic HIV-1 integrase inhibitors” (Bioorg Med Chem Lett, 2006).

The subject of data set [1] is Human immunodeficiency virus 1. Put plainly: Antiviral activity against HIV1 3B in MT4 cell line. In kind it is functional, organism-based. The note with it: Human immunodeficiency virus 1, 3B. A digest of the protocol: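 MT-4 cells infected with HIV-1 IIIB at moi 0.01 for 3 h, then ~1.5 × 10⁴ cells/well added to 5-fold serial drug dilutions (9 concentrations, triplicate) in culture medium; 37 °C for 5 days. Viability read by CellTiter-Glo chemiluminescence after 10 min lysis at room temperature; EC50 derived.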

Data set [2] concerns MT4. Kind of data set: Cytotoxicity against human MT4 cells. In kind it is functional.
The target of data set [3] is Human immunodeficiency virus type 1 integrase (Human immunodeficiency virus 1, UniProt Q7ZJM1). Kind of data set: Inhibition of HIV1 integrase strand transfer activity.
A short description of data set [4]: physchem. The note with it: buffer, pH 7.3.
Data set [5] can be described thus: physchem. The note with it: buffer, pH 2.2.

Values after ≈ are worked out from the molar mass of the structure shown.

Human immunodeficiency virus type 1 integrase, sequence (Q7ZJM1 whole entry): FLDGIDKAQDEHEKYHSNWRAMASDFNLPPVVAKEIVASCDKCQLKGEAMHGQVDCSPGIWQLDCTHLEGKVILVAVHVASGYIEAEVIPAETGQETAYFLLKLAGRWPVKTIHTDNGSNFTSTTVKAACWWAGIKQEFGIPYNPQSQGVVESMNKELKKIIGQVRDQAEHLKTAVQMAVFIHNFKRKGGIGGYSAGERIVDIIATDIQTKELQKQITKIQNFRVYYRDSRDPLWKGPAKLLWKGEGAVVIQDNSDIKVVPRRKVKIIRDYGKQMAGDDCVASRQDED

For orientation: EC50 means the concentration giving half of the maximal effect. High values mean weaker potency, low ones greater potency. The CC50 is the concentration at which the toxic effect on the cells reaches its halfway point. Read a high CC50 as better tolerance by the cells. By IC50 is commonly meant the midpoint of a concentration-inhibition curve. For the compound `C=C1c2c(c(O)c3ncccc3c2OC)C(=O)N1Cc1ccc(F)cc1`, the EC50 in data set [1] is 375 nM. Moreover, it took 6100 nM to reach half-maximal cytotoxicity in data set [2] (CC50). The same compound had an IC50 in data set [3] of 150 nM.

In turn, `COc1c2c(c(O)c3ncccc13)C(=O)N(Cc1ccc(F)cc1)C2OC` (configuration not stated) displayed an EC50 in data set [1] of 415 nM. In data set [2], this compound displayed a CC50 of 11400 nM. In data set [3], half-maximal inhibition (IC50) required 64 nM.

A word on the solubility: it is the concentration that dissolves in the medium under given conditions. Read a high solubility as a readily soluble substance. `O=C1c2c(c(O)c3ncccc3c2O)C(=O)N1Cc1ccc(F)cc1` yielded an EC50 in data set [1] of 7500 nM. Moreover, the midpoint of cytotoxicity in data set [2], the CC50, lay at 19000 nM. The solubility in data set [4] and in data set [5] was under 1.4 µM in each case. Further, the IC50 in data set [3] was found to be 80 nM.

Take `COc1c2c(c(O)c3ncccc13)C(=O)N(Cc1ccc(F)cc1)C2C` (configuration not stated): a half-maximal effect in data set [1] (EC50) was put at 77 nM. In data set [2], this compound showed a CC50 of 1600 nM. The results for the solubility in data set [4] and in data set [5] were 3 µM (≈ 1.06 µg/mL) and 193 µM (≈ 68 µg/mL), respectively. In data set [3], this compound had an IC50 of 88 nM.

`COc1c2c(c(O)c3ncccc13)C(=O)N(Cc1ccc(F)cc1)C2(C)C` gave an EC50 in data set [1] of 1110 nM. In addition, in data set [2], the CC50 worked out at 427 nM. The compound also showed an IC50 in data set [3] of 210 nM.

Compound `COC(=O)CCSC1c2c(c(O)c3ncccc3c2OC)C(=O)N1Cc1ccc(F)cc1` (configuration not stated) had an EC50 in data set [1] of 430 nM. The compound also yielded a CC50 in data set [2] of 2800 nM. The midpoint of inhibition in data set [3], the IC50, lay at 310 nM.

In the case of `COc1c2c(c(O)c3ncccc13)C(=O)N(Cc1ccc(F)cc1)C2O` (configuration not stated), in data set [1], a half-maximal effect (EC50) was put at 256 nM. The compound also yielded a CC50 in data set [2] of 9740 nM. Further, the IC50 in data set [3] was found to be 36 nM.

In the case of `CN(C)S(=O)(=O)Oc1c2c(c(O)c3ncccc13)C(=O)N(Cc1ccc(F)cc1)C2`, the CC50 in data set [2] is 1400 nM. Also, the solubility is under 2.3 µM in data set [4] and 7 µM (≈ 3.02 µg/mL) in data set [5]. This compound also yielded an IC50 in data set [3] of 255 nM.

Consider `COc1c2c(c(O)c3ncccc13)C(=O)N(Cc1ccc(F)cc1)C2SCCC(=O)N1CCNCC1` (configuration not stated), for which, in data set [1], the EC50 is 685 nM. Moreover, in data set [2], the CC50 turned out to be 5250 nM. In data set [3], this compound registered an IC50 of 59 nM.

On to `C=C1c2c(c(O)c3ncccc3c2OS(=O)(=O)N(C)C)C(=O)N1Cc1ccc(F)cc1`, for which, in data set [1], the EC50 stood at 52 nM. Also, the CC50 in data set [2] was 1650 nM. Also, the solubility in data set [4] and in data set [5] was under 1 µM throughout. This compound displayed an IC50 in data set [3] of 420 nM.

Compound `CN(C)S(=O)(=O)Oc1c2c(c(O)c3ncccc13)C(=O)N(Cc1ccc(F)cc1)C21CC1` showed an EC50 in data set [1] of 443 nM. For the same compound, it took 14200 nM to reach half-maximal cytotoxicity in data set [2] (CC50). Also, the results for the solubility in data set [4] and in data set [5] were 2.1 µM (≈ 0.961 µg/mL) and 11 µM (≈ 5.03 µg/mL), respectively. The compound further registered an IC50 in data set [3] of 357 nM.

In data set [1], `CC1c2c(c(O)c3ncccc3c2OS(=O)(=O)N(C)C)C(=O)N1Cc1ccc(F)cc1` (configuration not stated) returned an EC50 of 8 nM. In data set [2], this compound showed a CC50 of 755 nM. In addition, the results for the solubility in data set [4] and in data set [5] were 2 µM (≈ 0.891 µg/mL) and 11 µM (≈ 4.9 µg/mL), respectively. In data set [3], this compound came in with an IC50 of 815 nM.

The compound `COc1c2c(c(O)c3ncccc13)C(=O)N(Cc1ccc(F)cc1)C2` displayed a CC50 in data set [2] of 5100 nM. It took 60 nM to reach half-maximal inhibition in data set [3] (IC50).

In turn, `COc1c2c(c(O)c3ncccc13)C(=O)N(Cc1ccc(F)cc1)C2SCCC(=O)O` (configuration not stated) returned an EC50 in data set [1] of 3400 nM. In data set [2], this compound displayed a CC50 of 24000 nM. The compound further displayed a 50% inhibitory concentration (IC50) in data set [3] of 295 nM.

On to `COc1c2c(c(O)c3ncccc13)C(=O)N(Cc1ccc(F)cc1)C21CC1`, for which the EC50 in data set [1] was determined as 124 nM. For the same compound, in data set [2], the CC50 is 3300 nM. Further, the solubility in data set [4] amounted to 26 µM (≈ 9.47 µg/mL); in data set [5], 49 µM (≈ 17.9 µg/mL). Besides, the midpoint of inhibition in data set [3], the IC50, lay at 7 nM.
